Bioassay records deposited in PubChem BioAssay by The Scripps Research Institute Molecular Screening Center.
zfTRPN1 agonist = zebrafish TRPN1 (NompC) channel agonism; HEK293 zebrafish TRPN1-YFP, Fluo-8 calcium fluorescence; 100% = response to 87 µM carbachol; activation, % at 3 µM; 0.18% of 220,000 active; AID 1424;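 active means activation above its plate's cutoff, the mean activation of test wells on that plate plus 3 SD, cut at about 19% in these data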;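 further: 0% = DMSO alone and 100% = 87 µM carbachol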
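Material – zebrafish TRPN1-YFP in HEK293 cells · Doses – 3 µM single point · Schedule – dye 1 h 37 °C plus 30 min RT · Signal – Fluo-8 calcium fluorescence, excitation 470-495 nm, emission 515-575 nm · Read-out – % activation versus carbachol response · Control set – carbachol high, DMSO low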
TRPML3 agonist = activates the human TRPML3 channel. Q8TDD5. HEK293 TRPML3-YFP, Fluo-8 calcium fluorescence; 100% = the carbachol control signal. activation, % at 3 µM. 0.29% of 220,000 active. AID 1448;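 active means activation above its plate's cutoff, the mean activation of the plate's test wells plus 3 SD, cut at about 12% in these data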;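 further: 0% = DMSO only wells and 100% = carbachol wells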
Target sequence (Q8TDD5 whole entry, looked up): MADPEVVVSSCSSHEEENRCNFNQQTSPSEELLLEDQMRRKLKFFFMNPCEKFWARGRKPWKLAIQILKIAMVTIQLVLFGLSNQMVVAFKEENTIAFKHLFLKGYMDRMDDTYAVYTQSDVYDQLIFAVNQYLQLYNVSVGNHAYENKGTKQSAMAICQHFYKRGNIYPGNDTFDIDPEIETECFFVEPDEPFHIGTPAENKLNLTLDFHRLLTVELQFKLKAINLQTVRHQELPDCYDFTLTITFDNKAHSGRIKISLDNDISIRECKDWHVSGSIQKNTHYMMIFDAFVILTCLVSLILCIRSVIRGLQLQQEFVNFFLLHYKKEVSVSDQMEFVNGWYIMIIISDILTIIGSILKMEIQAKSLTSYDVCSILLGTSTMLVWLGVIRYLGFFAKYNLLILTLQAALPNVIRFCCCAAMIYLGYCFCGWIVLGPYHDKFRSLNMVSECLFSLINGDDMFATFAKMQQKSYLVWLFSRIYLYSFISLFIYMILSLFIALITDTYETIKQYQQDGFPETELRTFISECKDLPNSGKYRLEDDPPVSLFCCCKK
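Test system – HEK293 line with stable expression of human TRPML3-YFP channel · Control set – carbachol 87 µM final as high control (100%), DMSO as low control (0%) · Signal – Fluo-8 calcium dye fluorescence, ex 470-495, em 515-575 nm · Incubation – 1-h 37 °C dye load, 5-s basal, 120-s post-compound reads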
CHO parental Ca = counter-screen for OX1R antagonists: effect in parental CHO cells; parental CHO-K1, ATP-induced calcium, Fluo-8 fluorescence; inhibition, % at 5.6 µM; 0.63% of 330,000 active; AID 463079;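 active means inhibition above that plate's mean sample inhibition plus 3 SD, cut at about 26% in these data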;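 further: 0% = ATP-challenged DMSO wells and 100% = DMSO wells without ATP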
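Assay system: parental CHO cells; Read-out basis: percent inhibition of ATP-evoked calcium rise, normalized to controls; Benchmarks: ATP and no-ATP DMSO wells; Compound dosing: single nominal dose of 5.6 µM per compound; Signal: Fluo-8 calcium dye fluorescence; Also added: ATP as calcium-mobilizing challenge; Repeats: singlicate.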
OX1R antag-1 = blocks the human orexin 1 receptor; 0.43% of 330,000 active; CHO/OX1R cells, Fluo-8 calcium fluorescence, orexin A; O43613; inhibition, % at 5 µM; AID 434989;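 active means inhibition above its plate's threshold, mean inhibition of all tested compounds on the plate plus 3 SD, cut at about 37% in these data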;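 further: 0% = orexin A challenge wells and 100% = SB-334867-A antagonist wells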
OX1R antag-2 = OX1R (human) antagonism. 1.8% of 330,000 active. OX1R-expressing cells, FRET antagonist read-out. inhibition, % at 6.6 µM. AID 485270; in the data active means inhibition mostly above about 38%, no sharp cut-off; inactive means mostly below about 40%;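 further: 0% = agonist challenge alone and 100% = reference antagonist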
Numbers without * were called inactive; . = not tested or not shown. Most compounds without a hit are left out; they make up all but 2.5% or so of the library.

SMILES	zfTRPN1 agonist	TRPML3 agonist	CHO parental Ca	OX1R antag-1	OX1R antag-2
Cc1ccc(S(=O)(=O)N2CCN(C(=O)CSC(=S)N3CCCC3)CC2)c(C)c1	.	.	-14	3	6
CC(C)(C)c1ccc(C2(C)NC(=O)N(CC(=O)Nc3ccc4c(c3)OCO4)C2=O)cc1 (centres undefined)	7	2	-2	-10	7
CN1CCN(S(=O)(=O)c2ccc3c(c2)OCCO3)CC1	0	0	8	2	-3
Cc1nc2ccc(NC(=O)COc3ccccc3[N+](=O)[O-])cc2s1	-2	2	-19	-34	38
CCOc1ccc(OCC)c(NC(=O)C2CCCN(C(=O)c3ccc(Cl)cc3)C2)c1 (centres undefined)	.	.	-28	-35	9
CCc1ccc2[nH]c3nc(N/N=C/c4ccc(O)cc4O)nnc3c2c1	.	.	-13	-2	74*
CSc1nnc(-c2cccn(Cc3ccccc3)c2=O)o1	2	-2	-16	-22	27
COc1cc(OC)cc(-c2nnc(SCc3c(F)cccc3Cl)o2)c1	1	0	38*	-18	33
CC1(c2ccccc2Cl)NC(=O)N(CC(=O)Nc2ccccc2OC(F)F)C1=O (centres undefined)	.	.	-17	-23	43*
Cc1ccc(NC(=O)C2CCN(S(=O)(=O)c3ccc(N4CCCC4=O)cc3)CC2)cc1Cl	.	.	64*	32	11
Cc1cc(NC(=O)CSc2nnc(-c3ccccc3F)n2C)no1	.	.	0	-8	13
COc1ccc(-c2sc3ccc(OC)cc3c2C#CCCO)cc1	.	.	-14	-1	32
COc1ccc(NC(=O)CN2C(=O)NC(C)(c3ccc(C)cc3)C2=O)cn1 (centres undefined)	.	.	-10	-9	-1
Cc1cc(C)n2nc(Sc3ncccc3[N+](=O)[O-])nc2n1	1	1	-1	-6	45*
Cc1cccc(C)c1NC(=O)CN(C)C(=O)Cc1cccc(C(F)(F)F)c1	.	.	-5	-13	1
CCOc1ncccc1C(=O)Nc1cc2c(cc1Br)OCCO2	.	.	-30	22	40*
C/C=C(/C)C(=O)O[C@@H]1c2c(ccc3ccc(=O)oc23)OC(C)(C)[C@@H]1OC(=O)/C(C)=C\C	-1	0	62*	-11	19
CCOc1ncccc1C(=O)Nc1nnc(C2CC2)s1	1	1	-12	9	74*
CSc1nc2cc(C)nn2c(-c2ccccc2)c1C#N	2	1	4	-14	2
OC(COc1ccccc1)Cn1c2ccccc2c2ccccc21 (centres undefined)	-2	0	-4	-7	11
CCCCN1CC[C@H]2C=CC[C@@H](C(=O)Nc3ccccc3)[C@H]2C1=O	.	.	-10	-9	53
CC(=O)c1c(O)cc(O)c(C(C)=O)c1O	.	.	57*	33	72*
Cc1cc(C)nc(NS(=O)(=O)c2ccc(NC(=O)COc3ccccc3F)cc2)n1	.	.	1	-2	1
O=C(N/N=C/c1ccc(Sc2nc3ccccc3[nH]2)o1)c1ccncc1	1	0	-10	-6	20
FC(F)Oc1ccc(NC(=S)NC2CCCCCCC2)cc1	.	.	37*	24	29
SMILES	zfTRPN1 agonist	TRPML3 agonist	CHO parental Ca	OX1R antag-1	OX1R antag-2
NS(=O)(=O)c1ccc(CCNC(=O)CCc2nc3ccccc3s2)cc1	.	.	-3	14	10
NNC(=O)c1ccc([N+](=O)[O-])c(CS(=O)(=O)c2ccc(Cl)cc2)c1	1	0	-8	2	32
Cn1c2ccccc2c(=O)c2cc(NCCCN3CCOCC3)ccc21	.	.	-28	-21	59*
O=c1[nH]cnc2nn(-c3ccccc3)nc12	-1	1	-7	-25	20
Cc1ccccc1C1=NC(C(F)(F)F)(C(F)(F)F)c2c(n(C)c(=O)n(C)c2=O)N1	0	0	-3	-12	18
O=C(Nc1ccc([N+](=O)[O-])c(NC(=O)c2cccnc2)c1)c1cccnc1	.	.	-3	1	8
NC(=O)[C@@H]1CCCNc2c(F)cc([N+](=O)[O-])cc2C(=O)N[C@@H](CCC(=O)O)C(=O)N[C@@H](CO)C(=O)N1	1	1	-2	6	60*
O=C1/C(=C/c2ccc(O)c(O)c2)SC(=S)N1Nc1ccccc1	17	7	.	.	.
COc1cc(NC(=O)C[n+]2ccc(C(=O)c3ccccc3)cc2)cc(OC)c1	.	.	0	5	43*
COc1cccc(NC(=O)c2cc3cccc(OC)c3o/c2=N\O)c1	.	.	16	40*	93*
